Source: PubChem (several laboratories)
This is a sample that favours compounds with a hit; in the whole collection about 1.2% have one here.
Rce1 inh – yeast Rce1p protease inhibitors, primary screen, biochemical, fluorescence, cell-free homogeneous. CAAX prenyl protease 2 (Saccharomyces cerevisiae (strain ATCC 204508 / S288c)), Q03530. AID 2563, 2010. calls only. 290,000 compounds, 0.27% hits. yeast membranes, quenched prenylated peptide cleavage fluorescence;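 active = fall in fluorescence gain of 50% or more versus controls, with final raw signal at or below 3038400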
Target sequence (Q03530 whole entry, looked up): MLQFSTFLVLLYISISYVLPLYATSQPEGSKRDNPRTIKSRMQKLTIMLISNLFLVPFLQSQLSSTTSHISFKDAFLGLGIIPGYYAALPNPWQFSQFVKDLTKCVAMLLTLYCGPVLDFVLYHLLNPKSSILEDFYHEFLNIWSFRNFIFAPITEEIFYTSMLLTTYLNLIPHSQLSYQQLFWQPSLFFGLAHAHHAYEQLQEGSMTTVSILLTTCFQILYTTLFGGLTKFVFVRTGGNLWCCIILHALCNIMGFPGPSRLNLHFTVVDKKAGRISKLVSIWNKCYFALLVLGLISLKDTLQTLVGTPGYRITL
proCasp7 act – procaspase-7 activators, primary screen, counter-screen for procaspase-3 activator project, biochemical, absorbance, HTS, human | 330,000 compounds, 0.093% hits | AID 463210, 2010 | activation, % at 8.5 µM | recombinant procaspase-7, Ac-DEVD-pNA absorbance 405 nm; D23A/D198A/D206A triple mutant, cannot self-cleave; scale: DMSO 0, 5 µM enzyme 100 | Caspase-7 (Homo sapiens), P55210;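 active = percent activation above the screen-wide mean plus 3 SD, cut at about 25% in these data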
Target sequence (P55210 whole entry D23A/D198A/D206A): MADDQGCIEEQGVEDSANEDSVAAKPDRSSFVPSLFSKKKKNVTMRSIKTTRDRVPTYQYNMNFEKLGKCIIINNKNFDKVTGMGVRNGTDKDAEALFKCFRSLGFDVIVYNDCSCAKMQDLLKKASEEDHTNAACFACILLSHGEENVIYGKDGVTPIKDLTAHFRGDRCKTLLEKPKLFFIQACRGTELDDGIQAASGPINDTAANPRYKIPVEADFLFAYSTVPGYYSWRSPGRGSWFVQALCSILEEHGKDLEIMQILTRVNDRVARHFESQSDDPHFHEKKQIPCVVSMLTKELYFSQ
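Replicates: singlicate. Assay system: Procaspase-7 triple mutant (PC-7 D3A). Signal: 405 nm absorbance of p-nitroaniline. Times: 1 h preincubation, 2 h reaction. Buffer or medium: Zinc-free HEPES pH 7.4 with 300 mM NaCl, 0.01% Triton X-100. Also added: DEVD-pNA substrate. Benchmarks: DMSO wells as 0%, DMSO with 5 µM added PC-7 as 100%.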
p-CIP stab down – p/CIP-EGFP fusion destabilizers, primary screen, fluorescence, F442A cells | 16 h | Q05BA5 | 290,000 compounds, 0.01% hits | AID 1984, 2009 | decrease of EGFP signal, % at 10 µM;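 active = EGFP signal decrease of at least 30% at 10 µM or well 3 SD below plate mean, unless failing retest; inactive = the rest, including hits failing retest or dose response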
procasp3 activ – activators of human procaspase-3 D3A mutant, primary screen, biochemical, absorbance, PC-3 D3A mutant, single concentration; 330,000 compounds, 0.11% hits; Caspase-3 (Homo sapiens), P42574; AID 463141, 2010; activation, % at 8.5 µM; recombinant procaspase-3 D3A, Ac-DEVD-pNA absorbance 405 nm;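 active = activation above the mean of all tested compounds plus 3 SD, cut at about 21% in these data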
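Assay system – Procaspase-3 D3A mutant · Benchmarks – DMSO low control, extra-enzyme high control · Technique – 405 nm absorbance of p-nitroaniline, reads at 0 and 120 min · Doses – 8.5 µM nominal · Measure – % activation between DMSO and enzyme-spiked controls · Also added – Ac-DEVD-pNA chromogenic peptide substrate · Schedule – 1 h compound preincubation, 2 h substrate hydrolysis at 25 °C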
GAA850 FXN act – FXN promoter activators, primary screen, cell-based, luciferase luminescence, HEK293 lucGAA850; HEK293 lucGAA850 FXN promoter luciferase reporter, 24 h; percent of 10 µM SAHA response; activation, % at 6 µM; 360,000 compounds, 0.56% hits; AID 540364, 2011;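 active = activation above the average of all compounds screened plus 3 SD, cutoff fixed separately per campaign, cut at about 7.5% in these data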
Lipid droplet – inhibitors of hepatocyte lipid droplet formation, primary screen, imaging, high-throughput imaging, BODIPY stain; AML12 mouse hepatocytes, oleate lipid droplets; inhibition, % at 6.5 µM; 240,000 compounds, 0.4% hits; AID 1656, 2009;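 active = lipid droplet intensity inhibited by at least 50%, with more than 500 cells counted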
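System: AML12 hepatocytes (mouse). Probe or stimulus: oleic acid at 100 µM to induce lipid droplet formation. Times: overnight treatment with compound plus oleate. Detection: Image-based BODIPY and DAPI two-channel analysis. Evaluation: percent inhibition of filter-corrected integrated lipid droplet intensity per well.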
GAA30 counter – GAA30 FXN promoter activators, confirmation, counter-screen for GAA850 frataxin promoter activator project, cell-based, luminescence, HEK293, lucGAA30, triplicate | 1,900 compounds, 66% hits | HEK293 lucGAA30 FXN promoter luciferase, 24 h; DMSO = 0%, 5 µM ipriflavone = 100% | shares compounds with GAA850 FXN act | AID 588350, 2011 | activation, % at 6 µM;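 active = mean activation above the mean of solvent-only control wells plus 3 SD, cut at about 22% in these data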;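 note: counterscreen of GAA850 promoter hits where activity marks nonselective or luminescence artifacts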
GAA850 confirm – FXN GAA850 promoter activators in reporter cells, confirmation, cell-based, luminescence, HEK293 lucGAA850, triplicate; HEK293 lucGAA850 FXN promoter luciferase reporter, 24 h; 100% = activation by SAHA; shares compounds with GAA850 FXN act; 1,900 compounds, 86% hits; AID 588351, 2011; activation, % at 6 µM;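 active = mean activation above a set limit taken from the primary screen, cut at about 8% in these data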
Hits are given with their value; . = inactive; ? = inconclusive; / = no result shown; + = active, no number.

SMILES | Rce1 inh | proCasp7 act | p-CIP stab down | procasp3 activ | GAA850 FXN act | Lipid droplet | GAA30 counter | GAA850 confirm
COc1ccc(-c2nc(C#N)c(NCCc3ccccc3)o2)cc1OC | . | . | . | . | 8.2 | . | 99.5 | 34.4
Cc1cc(=O)oc2cc(OCC(=O)NC3CCN(Cc4ccccc4)CC3)ccc12 | . | . | . | . | . | . | / | /
C/C(=N/NC(=O)OC(C)(C)C)c1ccco1 | . | . | . | . | . | . | / | /
CCc1nc2ccc(C(=O)NC3CCN(Cc4ccccc4)CC3)cn2c1N(C)Cc1cc2ccccc2s1 | / | / | / | / | . | / | / | /
CCCCOc1ccc(NC(=O)CN2CCN(CC)CC2)cc1 | . | / | . | / | . | . | / | /
C/C(=N\NC(=O)C(c1ccccc1)c1ccccc1)c1ccc(O)cc1 | . | . | . | . | . | . | / | /
Cc1ccc(-c2nc(CN3CCCCC3)cc(CN3CCCCC3)c2O)cc1 | + | . | . | . | 7.9 | . | 29.4 | 17.4
Cc1cccc(-n2ncc3c2CCCC3NC(=O)C2(C(N)=O)CC2)c1C (centres undefined) | / | . | . | . | . | . | / | /
C(=N\Nc1ncnc2nc[nH]c12)/c1cccs1 | . | . | . | . | 12 | . | 88 | 43
CCS(=O)(=O)Nc1cccc(-c2nc3cccnc3s2)c1 | . | . | . | . | . | . | / | /
C=CCn1c(N)c(C(=O)NCCC2=CCCCC2)sc1=S | . | . | . | . | 7.6 | . | 92.3 | 34.6
CC(C)CNC(=O)c1cc(-c2ccco2)on1 | . | . | . | . | . | / | / | /
O=C(NCC1CCCO1)c1cc(-c2ccc(F)cc2)no1 (centres undefined) | . | . | . | . | 11.2 | . | 84.8 | 31.3
CC(=O)Nc1ccc(NC(=S)NC(=O)/C=C/c2ccc(Cl)cc2)cc1 | . | . | . | . | . | . | / | /
COC(=O)[C@@]1(C)[C@H]2C(=O)N(Cc3ccccc3)C(=O)[C@H]2[C@H]2CN=C(SCc3ccc(Cl)cc3)N21 | / | . | / | . | 15 | / | 30 | 11
CC1=CC(C)(C)Nc2ccc(OC(=O)CN3C(=O)c4ccccc4C3=O)cc21 | . | . | . | . | 8.7 | . | . | 17.7
Cc1cc(C)c2c(N)c(C(=O)Nc3ccc([N+](=O)[O-])cc3)sc2n1 | . | . | . | . | 9.4 | . | 97.8 | 31.7
O=C(N/N=C/c1ccc(O)cc1)Nc1cccc2nsnc12 | . | . | . | . | 10.5 | . | 56.9 | 36.6
NC(CCc1ccccc1)c1csc(NC(=O)NCC2CCCCC2)n1 (centres undefined) | / | / | / | / | . | / | / | /
C/C(=N\NC(=O)c1ccncc1)c1cccc(NC(=O)c2ccc(C(C)(C)C)cc2)c1 | . | . | . | . | . | . | / | /
Fc1ccccc1Nc1nc2ccccc2n2nnnc12 | . | . | . | . | 8.2 | / | 106 | 42
Cc1nc(N2CCC(C)CC2)c2c(C)c(C(=O)Nc3ccc(C(F)(F)F)cc3)sc2n1 | . | . | . | . | . | . | / | /
CCOc1ccc(CCNC(=O)CN2C(=O)NC3(CCCCC3)C2=O)cc1OCC | . | . | / | . | . | / | / | /
Cc1cc(C)c(C(O)c2ncc(-c3ccccc3Cl)[nH]2)c(C)c1 (centres undefined) | / | / | / | / | . | / | / | /
CCCCN(C(=O)C1CC(=O)N(c2ccc(OC)cc2OC)C1)c1c(N)n(CC(C)C)c(=O)[nH]c1=O (centres undefined) | . | . | . | . | . | . | / | /
SMILES | Rce1 inh | proCasp7 act | p-CIP stab down | procasp3 activ | GAA850 FXN act | Lipid droplet | GAA30 counter | GAA850 confirm
Cc1ccsc1/C=N/Nc1ncnc2nc[nH]c12 | . | . | . | . | 13 | . | 129 | 48
CC[C@@]1(C(=O)OC)N[C@H](CN(C)C(=O)Nc2ccc(F)cc2)[C@@H]2C(=O)N(Cc3ccccc3)C(=O)[C@@H]21 | / | . | / | . | 9.6 | / | 38 | 18
CCOC(=O)C1=C(COC(=O)Cc2ccccc2[N+](=O)[O-])NC(=O)NC1C (centres undefined) | / | / | / | / | . | / | / | /
Cc1ccc(Nc2ccc(C(=O)O)cc2N)cc1 | ? | . | . | . | / | / | / | /
NS(=O)(=O)c1cccc(NC(=O)CSc2nn(-c3ccccc3)c(=S)s2)c1 | . | . | . | . | . | . | / | /
CS(=O)(=O)c1ncc(Cl)c(C(=O)Nc2ccc(N3CCOCC3)cc2)n1 | . | . | . | . | . | . | / | /
O=C(NCc1ccco1)c1ccc(Cn2c(=O)c3ccccc3n(Cc3cccc(F)c3)c2=O)cc1 | . | . | . | . | 8.0 | . | . | .
Cc1cc(C(=O)Nc2ccc(F)cc2F)on1 | . | . | . | . | . | . | / | /
O=C(O)c1ccc(N/N=C/c2ccc(-c3ccc(Br)cc3)o2)cc1 | . | . | . | . | . | . | / | /
O=C(/C=C/c1ccccc1[N+](=O)[O-])c1ccccc1Br | . | . | . | . | 9.0 | . | 75 | 43
COc1ccc(C(O)P(=O)(OCCC(C)C)c2ccc(N(C)C)cc2)cc1 (centres undefined) | . | . | . | . | . | . | / | /
OC1CCCN(c2c3c(nc4cc(-c5cccc(F)c5)nn24)CCCC3)C1 (centres undefined) | . | . | . | . | 14.1 | . | 91.5 | 31.6
Cc1cc(OC(C)C(=O)N(Cc2ccco2)C2CCS(=O)(=O)C2)ccc1Cl (centres undefined) | . | . | . | . | 11.7 | . | . | .
CCn1c(C)nc2cc(C(=O)N/N=C/c3ccccc3C)ccc21 | . | . | . | . | 13 | . | 93 | 36
